# Experimental data pooled from the literature.
# Lines come from different studies, so protocols differ.
# Target: Kappa-type opioid receptor (OPRK1, Homo sapiens, UniProt P41145)
SMILES,read-out,method,setting,endpoint,value
C[C@H]1[C@H]2Cc3ccc(O)cc3[C@]1(C)CCN2CC1CC1,cell-free assay,,,Ki,0.00095 µM
COC(=O)C(c1ccccc1)C1CCCCN1 (stereo not shown),ligand displacement,radioligand,,IC50,6.9 µM
CCCO[C@@]12Cc3cc(-c4ccccc4)cnc3[C@@H]3Oc4c(O)ccc5c4[C@@]31CCN(CC1CC1)[C@@H]2C5,cell-free assay,,,Ki,0.252 µM
Cc1ccccc1Cc1ccc2c(c1)CN(C(=O)[C@@H](N)Cc1c(C)cc(O)cc1C)CC2,ligand displacement,radioligand,cell membranes,Ki,0.0012 µM
CC(CCc1ccc(O)cc1)NCCc1ccc(O)c(O)c1 (stereo not shown),ligand displacement,radioligand,,IC50,5.3 µM
Cc1cc(O)cc(C)c1C[C@H](N)C(=O)N1CCc2ccc(Cc3ccc(N)cc3)cc2C1,ligand displacement,radioligand,cell membranes,Ki,0.091 µM
CN[C@]1(c2ccccc2Cl)CCCCC1=O,ligand displacement,radioligand,,IC50,13 µM
Cc1cc(O)cc(C)c1C[C@H](N)C(=O)N1CCc2ccc(Cc3cccc([N+](=O)[O-])c3)cc2C1,ligand displacement,radioligand,cell membranes,Ki,0.0025 µM
Cc1cc(O)cc(C)c1C[C@H](N)C(=O)N[C@H](C)C(=O)NCC(=O)N[C@@H](Cc1ccc(Cl)cc1)C(=O)N(C)CCC[C@@]1(c2ccc(F)cc2)OCc2cc(C#N)ccc21,cell-free assay,,,Ki,0.037 µM
COc1ncccc1-c1cnn2ccc(N3CCN(C(=O)OC(C)C)CC3)nc12,cell-free assay,,,IC50,> 30 µM
COC(=O)/C=C/C(=O)N[C@@H]1CC[C@@]2(O)[C@H]3Cc4ccc(O)c5c4[C@@]2(CCN3CC2CC2)[C@H]1O5,ligand displacement,radioligand,cell membranes,IC50,0.00778 µM
COc1ccc(C(=O)Nc2ccccc2CCC2CCCCN2C)cc1 (stereo not shown),ligand displacement,radioligand,,IC50,3.6 µM
Cc1cc(O)cc(C)c1C[C@H](N)C(=O)N1Cc2ccccc2CC1C(=O)NCC(=O)NC(Cc1ccc(Cl)cc1)C(=O)N(C)CCC[C@@]1(c2ccc(F)cc2)OCc2cc(C#N)ccc21 (stereo in doubt),cell-free assay,,,Ki,0.091 µM
